In ChEMBL document CHEMBL3120057, “Bioactive limonoids from the leaves of Azaridachta indica (Neem)” (J Nat Prod, 2014):
Calls of active or inactive are those of the source. The calls are words filed in the database; no cut-off is given here.

Key:
[1] = system: PC-3; assay: Cytotoxicity against human PC3 cells assessed as growth inhibition at 100 uM after 48 hrs by trypan blue exclusion assay; format: functional, cell-based
How it was run: (§1)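 Cells cultured in DMEM with 10% FBS, streptomycin and penicillin at 37 °C under 5% CO2, and plated at 1.2 × 10^5/mL one day before treatment. Single 100 μM exposure for 48 h from DMSO stock diluted in medium. Viability read by MTT at 550 nm, blank-subtracted, as % of DMSO-vehicle control. Random checks by trypan blue exclusion count.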

[2] = system: HeLa; assay: Cytotoxicity against human HeLa cells assessed as growth inhibition at 100 uM after 48 hrs by trypan blue exclusion assay; format: functional, cell-based; how it was run: as §1
[3] = molecular target: Heat shock protein HSP 90-alpha (Homo sapiens, UniProt P07900); assay: Binding affinity to recombinant HSP90-alpha (unknown origin) by surface plasmon resonance analysis
[4] = system: HeLa; assay: Cytotoxicity against human HeLa cells after 48 hrs; format: functional, cell-based
How it was run: (§2)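 MTT viability. ATCC cells in DMEM with 10% FBS and penicillin/streptomycin at 37 °C under 5% CO2, plated at 1.2 × 10^5/mL the day before dosing. Exposed 48 h to 20−100 μM (DMSO stocks diluted in medium). Formazan dissolved in DMSO and read at 550 nm. Viability expressed as % of vehicle control, blank-subtracted. Checked by trypan blue count. PEITC as positive control. Mean ± SD, at least three experiments in duplicate.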

[5] = system: PC-3; assay: Cytotoxicity against human PC3 cells after 48 hrs; format: functional, cell-based; details: PC-3, 48 h; how it was run: as §2

| Structure (SMILES) | growth inhibition (GI) [1] | growth inhibition (GI) [2] | Kd [3] | IC50 [4] | IC50 [5] | Activity [3] |
| --- | --- | --- | --- | --- | --- | --- |
| C/C=C(\C)C(=O)O[C@H]1C[C@@H](O)[C@@]2(C)CO[C@H]3[C@H]4O[C@@H]5C[C@@H](c6ccoc6)C(C)=C5[C@@]4(C)[C@H](CC(=O)OC)[C@]1(C)[C@@H]32 [DESACETYL SALANNIN] | inactive | inactive | 33 nM | – | – | – |
| CC(=O)O[C@@H]1[C@H](O)[C@H]2C(C)(C)C(=O)C=C[C@]2(C)[C@H]2CC[C@]3(C)C(=CC[C@H]3[C@@H]3CC(=O)OC3=O)[C@]12C (relative stereo) | Active | Active | – | 95 µM | > 100 µM | – |
| CC(=O)O[C@@H]1C[C@H](OC(=O)C=C(C)C)[C@@]2(C)[C@H]3[C@@H](OC[C@]13C)[C@@H](O)[C@@]1(C)C3=CC[C@@H]([C@@H]4COC(=O)C4)[C@]3(C)CC[C@@H]12 | inactive | inactive | – | – | – | inactive |
| COC(=O)[C@H]1OC[C@]23[C@@H]1[C@](C)([C@]14O[C@@]1(C)[C@H]1C[C@@H]4O[C@@H]4OC=C[C@@]41O)[C@H](O)[C@@H]1OC[C@](C(=O)OC)([C@H](O)C[C@@H]2O)[C@H]13 | inactive | inactive | – | – | – | – |
| CC(=O)O[C@@H]1[C@H](O)[C@H]2C(C)(C)C(=O)CC[C@]2(C)[C@H]2CC[C@]3(C)C(=CC[C@H]3C3=COC(=O)C3O)[C@]12C (stereo partly drawn) | inactive | inactive | – | – | – | – |
| CC(=O)O[C@@H]1[C@H](O)[C@H]2C(C)(C)C(=O)CC[C@]2(C)[C@H]2CC[C@]3(C)C(=CC[C@H]3[C@H]3COC(=O)C3)[C@]12C | inactive | inactive | – | – | – | – |
| CC(=O)O[C@@H]1[C@H](O)[C@H]2C(C)(C)C(=O)C=C[C@]2(C)[C@H]2CC[C@]3(C)C(=CC[C@H]3C3=COC(=O)C3O)[C@]12C (relative stereo) | inactive | inactive | – | – | – | – |
| CC(=O)O[C@H]1C[C@@H](OC(C)=O)[C@@]2(C)CO[C@@H]3[C@@H](O)[C@@]4(C)C5=CC[C@@H](c6ccoc6)[C@]5(C)CC[C@@H]4[C@]1(C)[C@@H]32 | Active | Active | 49 nM | 74 µM | 80 µM | – |
| CC(=O)O[C@@H]1[C@H](O)[C@H]2C(C)(C)C(=O)CC[C@]2(C)[C@H]2CC[C@]3(C)C(=CC[C@H]3c3ccoc3)[C@]12C | Active | Active | – | 74 µM | 90 µM | – |
| CC(=O)O[C@@H]1[C@H](O)[C@H]2C(C)(C)C(=O)C=C[C@]2(C)[C@H]2CC[C@]3(C)C(=CC[C@H]3c3ccoc3)[C@]12C [NIMONOL] | Active | Active | – | 77 µM | 95 µM | – |
| C/C=C(\C)C(=O)O[C@H]1C[C@@H](O)[C@@]2(C(=O)OC)CO[C@H]3[C@@H](O)[C@@](C)([C@]45O[C@@]4(C)[C@H]4C[C@@H]5O[C@@H]5OC=C[C@@]54O)[C@@H]4[C@@H](C(=O)OC)OC[C@@]14[C@@H]32 | inactive | inactive | – | – | – | – |
| CC(=O)O[C@@H]1[C@H](O)[C@H]2C(C)(C)C(=O)CC[C@]2(C)[C@H]2CC[C@]3(C)C(=CC[C@H]3[C@@H]3CC(=O)OC3=O)[C@]12C (relative stereo) | inactive | inactive | – | – | – | – |
| COC(=O)C[C@H]1[C@]2(C)C3=C(C)[C@H](C4=CC(=O)OC4O)C[C@@H]3O[C@@H]2[C@H](O)[C@@H]2[C@]1(C)C(=O)C=C[C@@]2(C)O (stereo partly drawn) | inactive | inactive | – | – | – | inactive |
| COc1cc(/C=C/C(=O)OC[C@H]2O[C@@H](OC(C)(C)C(=O)O)[C@H](O)[C@@H](O)[C@@H]2O)cc(OC)c1O | inactive | inactive | – | – | – | – |
| COC(=O)C[C@H]1[C@]2(C)C3=C(C)[C@H](C4=COC(=O)C4O)C[C@@H]3O[C@@H]2[C@H](O)[C@@H]2[C@]1(C)C(=O)C=C[C@@]2(C)O (stereo partly drawn) | inactive | inactive | – | – | – | inactive |
